Data taken from ChEMBL document CHEMBL1122852, “Imidazo[1,5-d][1,2,4]triazines as potential antiasthma agents” (J Med Chem, 1985).

Organism: Homo sapiens
Assay: Inhibitory activity against histamine release from antigen-challenged, sensitized human basophils
Assay type: functional
Summary of the method: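 Histamine release was induced by antigen challenge of sensitized human basophils in vitro. Compounds were first screened at a single concentration. Those reducing release by more than 50% went on to concentration-response testing to estimate IC50. Values are given with standard error and number of experiments.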

| SMILES | IC50 (Homo sapiens) [µM] | IC50 [µM] |
| --- | --- | --- |
| CCCc1ncn2c(S)nncc12 | > 48 | – |
| Cc1ncn2c(Nc3cccs3)nncc12 | > 48 | – |
| CCOC(=O)CSc1nncc2cncn12 | > 48 | – |
| CCO/C(O)=C\c1nncc2cncn12 | > 48 | – |
| C=CCSc1nncc2c(C)nc(C)n12 | 59 | – |
| C=CCn1ncc2c(C)nc(CC)n2c1=O | > 48 | – |
| CSc1nncc2c(C)ncn12 | > 48 | – |
| CC(C)c1ncn2c(O)nncc12 | > 48 | – |
| c1ncn2c1C(NC1CCCC1)NN=C2NC1CCCC1 (centres undefined) | > 48 | – |
| CC(C)(C)c1nc(Br)c2cnnc(O)n12 | 19 | – |
| Oc1nncc2cncn12 | > 48 | – |
| CCCc1nc(C)c2c(-c3ccccc3)nnc(SC)n12 | > 48 | – |
| CCCc1ncc2c(C)nnc(SC)n12 | > 48 | – |
| C=CCSc1nncc2cnc(-c3ccccc3)n12 | > 48 | – |
| CCc1nc(C)c2cnnc(SC)n12 | > 48 | – |
| CC(C)(C)c1ncc2cnnc(O)n12 | > 48 | – |
| Oc1nnc(-c2ccccc2)c2cncn12 | 19 | – |
| COCc1nc(C)c2cnnc(S)n12 | > 48 | – |
| C=CCn1nc(Br)c2c(Br)nc(CCC)n2c1=O | > 48 | – |
| CSc1nnc(-c2ccccc2)c2cncn12 | > 48 | – |
| Oc1nncc2c(Br)nc(Cc3ccccc3)n12 | > 48 | – |
| CCCc1nc(C)c2c(C)nnc(SC)n12 | > 48 | – |
| CSc1nncc2cnc(C)n12 | > 48 | – |

| SMILES | IC50 (Homo sapiens) [µM] | IC50 [µM] |
| --- | --- | --- |
| CSc1nncc2c(C)nc(C(C)C)n12 | > 48 | – |
| CCCc1nc(C)c2cnnc(SCC(=O)OCC)n12 | > 48 | – |
| CCCc1ncc2cnnc(O)n12 | > 48 | – |
| CCCc1nc(C)c2c(-c3ccccc3)nnc(O)n12 | > 48 | – |
| CCCc1nc(C)c2cnnc(SC)n12 | > 48 | – |
| CCCc1ncn2c(SC)nncc12 | > 48 | – |
| Cc1nc(C(C)C)n2c(O)nnc(-c3ccccc3)c12 | > 48 | – |
| CCCc1nc(C)c2c(C)nn(CCC)c(=O)n12 | > 48 | – |
| CCCc1nn(C)c(=O)n2c(CCC)nc(C)c12 | 18 | – |
| C=CCn1ncc2c(C)nc(CCC)n2c1=S | > 48 | – |
| CCc1nc(C)c2cnn(CC)c(=O)n12 | 75.6 | – |
| Sc1nncc2cnc(-c3ccccc3)n12 | > 48 | – |
| CCCc1nc(C)c2n1C(SC)=NNC2c1ccccc1 (centres undefined) | > 48 | – |
| c1ccc(-c2cn[nH]c2Nc2nncc3cncn23)cc1 | 10 | – |
| CCCc1ncc2c(C)nnc(S)n12 | > 48 | – |
| CCCc1nc(C)c2cnnc(O)n12 | 56.8 | – |
| CCCc1nc(C)c2c(C(C)C)nnc(O)n12 | > 48 | – |
| c1coc(CNc2nncc3cncn23)c1 | > 48 | – |
| CCOC(=O)C(C)Sc1nncc2cncn12 (centres undefined) | > 48 | – |
| CCCc1nnc(SC)n2c(CCC)nc(C)c12 | > 48 | – |
| CCOC(=O)CSc1nncc2c(C)nc(C)n12 | > 48 | – |
| C=CCn1ncc2c(C)ncn2c1=O | > 48 | – |
| CCCc1ncn2c(Nc3cc[nH]n3)nncc12 | > 48 | – |

| SMILES | IC50 (Homo sapiens) [µM] | IC50 [µM] |
| --- | --- | --- |
| CCCc1nc(C)c2cnn(CC)c(=O)n12 | > 48 | – |
| CCc1nnc(O)n2c(C(C)CC)nc(C)c12 (centres undefined) | 45 | – |
| CCOC(=O)CSc1nncc2c(C)ncn12 | > 48 | – |
| CCCc1nnc(O)n2c(C)nc(C)c12 | > 48 | – |
| C=CCn1ncc2c(C)nc(C(C)(C)C)n2c1=O | > 48 | – |
| CCOC(=O)/C=C/CSc1nncc2cncn12 | > 48 | – |
| CCCc1nc(C)c2cnn(CC3CC3)c(=O)n12 | > 48 | – |
| CC(=O)N(C1=NNCC1)c1nncc2c(C)ncn12 | > 48 | – |
| C=CCn1ncc2c(CC)ncn2c1=S | > 48 | – |
| CCCc1nc(C)c2c(C)nn(C)c(=O)n12 | > 48 | – |
| C=C=Cn1nc(C)c2c(C)nc(CCC)n2c1=O | > 48 | – |
| c1ncn2c(NC3CCCC3)nncc12 | > 48 | – |
| C=CCn1ncc2cnc(C)n2c1=O | > 48 | – |
| CCOC(=O)Cn1ncc2c(C)ncn2c1=O | > 48 | – |
| CCCc1nc(C)c2c(C)nn(CC(=O)OCC)c(=O)n12 | > 48 | – |
| CCCc1nc(C)c2c(CC)nnc(S)n12 | > 48 | – |
| c1ncn2c(N3CCCCC3)nncc12 | > 48 | – |
| C=CCn1ncc2c(Br)nc(CCC)n2c1=O | > 48 | – |
| COCc1nc(C)c2c(C)nnc(O)n12 | > 48 | – |
| CCCc1nc(C)c2cnn(CC(=O)OCC)c(=O)n12 | > 48 | – |
| CCOC(=O)Cn1ncc2cncn2c1=O | > 48 | – |
| COCc1ncc2cnnc(S)n12 | > 48 | – |
| C=CCn1nc(C)c2c(C)nc(CCC)n2c1=O | 69 | > 48 |

| SMILES | IC50 (Homo sapiens) [µM] | IC50 [µM] |
| --- | --- | --- |
| CCCc1nc(C)n2c(O)nncc12 | > 48 | – |
| C=CCn1ncc2c(C)nc(C(C)C)n2c1=O | > 48 | – |
| Oc1nncc2cnc(Cc3ccccc3)n12 | > 48 | – |
| CCOC(=O)/C(=C(\O)OCC)c1nncc2cncn12 | > 48 | – |
| CCc1nc(C)c2cnnc(S)n12 | > 48 | – |
| Cc1nc(C(C)(C)C)n2c(O)nncc12 | 31 | – |
| C=CCn1ncc2c(C)nc(C)n2c1=O | 73 | – |
| CCCc1nc(C)c2c(C)nn(CC(=O)c3ccccc3)c(=O)n12 | > 48 | – |
| CCc1nnc(O)n2c(CC)nc(C)c12 | 24 | – |
| CCCc1nc(C)c2cnn(C/C=C/C(=O)OCC)c(=O)n12 | > 48 | – |
| CCCc1nc(C)c2c(C)nn(Cc3ccccc3)c(=O)n12 | > 48 | – |
| CNc1nncc2cncn12 | > 48 | – |
| Cc1nc(C(C)C)n2c(O)nncc12 | > 48 | – |
| CSc1nnc(C)c2c(C)nc(C)n12 | > 48 | – |
| Cc1ncn2c(NN)nncc12 | > 48 | – |
| CN(C)CCNc1nncc2cncn12 | > 48 | – |
| CCCc1nnc(S)n2c(CCC)nc(C)c12 | > 48 | – |
| CCCc1nc(C)c2cnn(C)c(=O)n12 | 20 | – |
| CC(C)CCSc1nncc2cncn12 | 9 | – |
| C=CCSc1nncc2cnc(C)n12 | 61 | – |
| CCCCCCCCCCCCCCCCCc1ncc2cnnc(S)n12 | > 48 | – |
| C=CCn1ncc2c(Br)nc(Cc3ccccc3)n2c1=O | > 48 | – |
| COCc1ncc2cnnc(NCCN(C)C)n12 | > 48 | – |

| SMILES | IC50 (Homo sapiens) [µM] | IC50 [µM] |
| --- | --- | --- |
| CCn1ncc2cncn2c1=S | > 48 | – |
| CCCc1ncc2cnnc(S)n12 | > 48 | – |
| CSc1nncc2c(C(C)C)ncn12 | > 48 | – |
| CCCc1ncc2cnnc(SC)n12 | > 48 | – |
| CCCc1nc(C)c2c(C)nnc(S)n12 | 45 | – |
| CCc1nnc(O)n2c(C)nc(C)c12 | > 48 | – |
| CCc1nc(C)c2cnnc(O)n12 | > 48 | – |
| Cc1nc(C)n2c(S)nncc12 | > 48 | – |
| COCc1ncc2cnnc(O)n12 | > 48 | – |
| Oc1nnc(Br)c2c(Br)nc(Br)n12 | 27 | – |
| CCCc1nc(Br)c2c(Br)nnc(O)n12 | 48 | – |
| CCCOc1ccccc1-c1ncc2cnnc(O)n12 | > 48 | – |
| O/C(=C/c1nncc2cncn12)c1ccccc1 | 38 | – |
| CSc1nnc(-c2ccccc2)c2c(C)nc(C(C)C)n12 | > 48 | – |
| COCc1nc(Br)c2c(Br)nnc(O)n12 | > 48 | – |
| CCc1ncn2c(O)nncc12 | > 48 | – |
| CCc1ncn2c(S)nncc12 | > 48 | – |
| CCCc1nc(C)c2c(C3CC3)nnc(O)n12 | > 48 | – |
| CCCc1nc(C)c2c(C)nn(CC(O)CO)c(=O)n12 (centres undefined) | > 48 | – |
| Sc1nncc2cncn12 | > 48 | – |
| CCc1nc(C)c2c(-c3ccccc3)nnc(O)n12 | > 48 | – |
| C=CCn1ncc2c(CC)ncn2c1=O | > 48 | – |
| CC(C)c1ncn2c(S)nncc12 | > 48 | – |

| SMILES | IC50 (Homo sapiens) [µM] | IC50 [µM] |
| --- | --- | --- |
| Cc1nnc(S)n2c(C)nc(C)c12 | > 48 | – |
| c1ccc(CNc2nncc3cncn23)cc1 | > 48 | – |
| Cc1ncn2c(S)nncc12 | > 48 | – |
| CCCc1nc(C)c2c(-c3ccccc3)nnc(Nc3cc[nH]n3)n12 | > 48 | – |
| CCCc1nc(C)c2cnnc(S)n12 | 10 | – |
| CCc1nnc(O)n2c(C(C)(C)C)nc(C)c12 | 26 | – |
| C=CCn1ncc2cnc(COC)n2c1=O | > 48 | – |
| CCCc1nc(C)c2c(CC)nnc(SC)n12 | > 48 | – |
| c1nc(Nc2nncc3cncn23)n[nH]1 | 46 | – |
| CSc1nncc2c(C)nc(C)n12 | > 48 | – |
| COCc1ncc2n1C(NCCN(C)C)NN=C2NCCN(C)C (centres undefined) | > 48 | – |
| C=CCSc1nncc2cnc(CCC)n12 | > 48 | – |
| C=CCn1nc(CCC)c2c(C)nc(CCC)n2c1=O | 29 | – |
| CCCc1nc(C)c2cnnc(NCCN(C)C)n12 | > 48 | – |
| Cc1ncc2cnnc(O)n12 | > 48 | – |
| CCCc1ncn2c(O)nncc12 | > 48 | – |
| Cc1nc(-c2ccccc2)n2c(S)nncc12 | > 48 | – |
| Cc1nc(C(C)C)n2c(S)nncc12 | > 48 | – |
| Sc1nncc2cnc(-c3cccc(Cl)c3)n12 | > 48 | – |
| Cc1nc(-c2ccccc2)n2c(O)nncc12 | > 48 | – |
| CCc1nnc(S)n2c(C(C)CC)nc(C)c12 (centres undefined) | > 48 | – |
| COCc1nc(Br)c2cnnc(O)n12 | > 48 | – |
| C=CCn1ncc2cnc(-c3ccc(OC)cc3)n2c1=O | > 48 | – |

| SMILES | IC50 (Homo sapiens) [µM] | IC50 [µM] |
| --- | --- | --- |
| CCCc1nc(C)c2c(C(C)C)nnc(SC)n12 | > 48 | – |
| Cc1nc(C)n2c(O)nncc12 | > 48 | – |
| CCCc1nnc(O)n2c(C)ncc12 | > 48 | – |
| Cc1ncn2c(O)nncc12 | > 48 | – |
| Cc1ncc2cnnc(S)n12 | > 48 | – |
| Cc1nc(Cc2ccccc2)n2c(O)nncc12 | > 48 | – |
| C=CCn1ncc2cncn2c1=O | > 48 | – |
| C(=C\CSc1nncc2cncn12)/CSc1nncc2cncn12 | > 48 | – |
| C=CCn1ncc2cnc(Cc3ccccc3)n2c1=O | > 48 | – |
| CCOC(=O)Cn1ncc2cnc(COC)n2c1=O | > 48 | – |
| C=CCn1ncc2c(C)nc(CCC)n2c1=O | 40 | – |
| Oc1nncc2cnc(-c3ccccc3)n12 | > 48 | – |
| CCCc1nc(C)c2c(C)nn(CC)c(=O)n12 | > 48 | – |
| C=CCSc1nncc2cnc(COC)n12 | 79 | – |
| Cc1nc(CC(C)(C)C)n2c(O)nncc12 | > 48 | – |
| CCCc1nc(C)c2c(C)nn(CC(=O)O)c(=O)n12 | > 48 | – |
| Cc1ncn2c(N(C)C)nncc12 | > 48 | – |
| CCCc1nc(C)c2c(C(C)C)nnc(S)n12 | > 48 | – |
| C=CCSc1nncc2c(C)nc(-c3ccccc3)n12 | > 48 | – |
| c1ncn2c(NC34CC5CC(CC(C5)C3)C4)nncc12 | > 48 | – |
